Measurements pooled from the literature.
Each line is one published result; the experiments were not run side by side.
Effect on: metabolic stability
Host: human
Medium: liver microsomes

Cc1ccc(N(C)c2ccc(NC(=O)CN(C)c3ccccc3N3CCCC3=O)cn2)cc1 — microsomal CLint: 216 µL/min/mg
CC1(C(F)(F)F)NC(=O)N(c2ccc(F)c(C(F)(F)F)c2)C1=O (stereo not drawn) — microsomal CLint: < 7 µL/min/mg
Cc1ccc(-c2csc(CNC(=O)[C@H]3CCCN(C(=O)COCCF)[C@H]3C)n2)cn1 — microsomal CLint (0.5 µM): 5.1 µL/min/mg
CNc1ccc(C(N)=O)cn1 — microsomal CLint (1 µM; pH 7.4): < 3 µL/min/mg
O=c1c2c([nH]c3cccc(Oc4ccc(OC(F)(F)F)cc4)c13)CCCC2 — microsomal CLint (1 µM; pH 7.4): 109 µL/min/mg
COCC(=O)N1CCC[C@H](C(=O)NCc2nc(-c3ccc(OC(F)(F)F)cc3)cs2)C1 — microsomal CLint (0.5 µM): 37 µL/min/mg
CC(C)(C)OC(=O)N1CCC(Oc2ccc3c(=O)c4c(Cl)cc(F)cc4[nH]c3c2)CC1 — microsomal CLint (1 µM; pH 7.4): 7.13 µL/min/mg
Cc1ccc(N(C)c2ccc(NC(=O)CN(C)c3cccnc3N3CCCC3=O)cc2)cc1 — microsomal CLint: 222 µL/min/mg
O=c1c2c([nH]c3ccc(F)c(Oc4ccc(OC(F)(F)F)cc4)c13)CCCC2 — microsomal CLint (1 µM; pH 7.4): 92.7 µL/min/mg
CC1(C(F)F)NC(=O)N(c2ccc(F)c(C(F)(F)F)c2)C1=O (stereo not drawn) — microsomal CLint: < 7 µL/min/mg
CCOc1ccc(-c2csc(CNC(=O)[C@H]3CCCN(C(=O)COC)C3)n2)cc1 — microsomal CLint (0.5 µM): 24 µL/min/mg
CC1(C)NC(=O)N(c2cc(C(F)(F)F)c(F)cc2C#N)C1=O — microsomal CLint: < 7 µL/min/mg
CCOCC(=O)N1CC[C@@H](C)[C@H](C(=O)NCc2nc(-c3ccc(C)nc3)cs2)C1 (racemic) — microsomal CLint (0.5 µM): 6.9 µL/min/mg
O=c1c2c([nH]c3cc(Oc4ccc(OC(F)(F)F)cc4)c(F)cc13)CCCC2 — microsomal CLint (1 µM; pH 7.4): 72.5 µL/min/mg
C#C[C@]1(OC(C)=O)CC[C@H]2[C@@H]3CCC4=CC(=NO)CC[C@@H]4[C@H]3CC[C@@]21CC (mixture of isomers) — microsomal CLint: 70.1 µL/min/mg
O=c1c2ccc(OCc3ccc(C(F)(F)F)cc3)cc2[nH]c2cc(Cl)cc(F)c12 — microsomal CLint (1 µM; pH 7.4): 6.71 µL/min/mg
O=C(NCc1nc(-c2ccccc2)cs1)[C@H]1CCCN(C(=O)[C@@H]2CCCO2)C1 — microsomal CLint (0.5 µM): 36 µL/min/mg
O=c1c2ccc(OCc3ccc(OC(F)(F)F)cc3)cc2[nH]c2cc(Cl)cc(F)c12 — microsomal CLint (1 µM; pH 7.4): 14.9 µL/min/mg
CCONC(=O)N1CCC[C@H](C(=O)NCc2nc(-c3ccccc3)cs2)C1 — microsomal CLint (0.5 µM): 10 µL/min/mg
O=c1c2c(F)cc(Cl)cc2[nH]c2cccc(Oc3ccc(OC(F)(F)F)cc3)c12 — microsomal CLint (1 µM; pH 7.4): 5.86 µL/min/mg
Cc1ccc(N(C)c2ccc(NC(=O)CN(C)c3cc(F)ccc3N3CCCC3=O)cc2)cc1 — microsomal CLint: 260 µL/min/mg
